# Active and inactive are the calls of the source. The rule behind the calls is not given here.
# Tests used:
# Staphylococcus aureus [1] = experiment: Antibacterial activity against Staphylococcus aureus ATCC 700699 infected in C57BL6 mouse cornea assessed as decrease in number of viable bacteria at 0.5% administered topically at 2 hrs interval for 4 times starting on day 1 post infection measured post last dose relative to control; type: functional, Mu50
# Staphylococcus aureus [2] = experiment: Antibacterial activity against Staphylococcus aureus ATCC 29213 infected in C57BL6 mouse cornea assessed as decrease in number of viable bacteria at 0.5% administered topically at 2 hrs interval for 4 times starting on day 1 post infection measured post last dose relative to control; type: functional
# Staphylococcus aureus [3] = experiment: Disruption of membrane in Staphylococcus aureus isolate DM4001R assessed as increase in ATP leakage at 4 times MIC after 1 hr by ATP bioluminescent assay relative to control; type: functional
# Summary of the method: (§1)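 S. aureus DM4001 grown to exponential phase, washed three times in 20 mM PBS (pH 7), resuspended to OD600 0.2. Compound added, suspensions held 1 hour at 37 °C, then centrifuged. Supernatant mixed with luciferase/luciferin enzyme mix; extracellular ATP quantified by luminescence. Replicated.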
# Staphylococcus aureus [4] = experiment: Disruption of cytoplasmic membrane in Staphylococcus aureus isolate DM4001R at 2 times MIC after 3000 secs by SYTOX green dye based fluorescence assay; type: functional
# Summary of the method: (§2)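 Clinical S. aureus isolate DM4001R incubated with SYTOX Green plus compound; membrane permeabilization read as increased fluorescence intensity. Measurements replicated.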
# Lipid bilayer [5] = experiment: Induction of membrane damage in DOPC/cholesterol large unilamellar vesicles assessed as calcein leakage at compound to lipid ratio of 1:16 after 1 hr by fluorescence assay relative to control
# Summary of the method: (§3)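 100 nm calcein-loaded LUVs made by film hydration; lipid content set by total phosphorus assay. DOPC/cholesterol (3:1, w/w) mimics mammalian and DOPE/DOPG (3:1, w/w) bacterial membranes. Compound in DMF added at lipid-to-compound ratio 16 (6.25 µM compound), final DMF limited to 0.5%. Fluorescence monitored at ex 490/em 520 nm for 1 hour; replicated.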
# Lipid bilayer [6] = experiment: Induction of membrane damage in DOPE/DOPG large unilamellar vesicles assessed as calcein leakage at compound to lipid ratio of 1:16 after 1 hr by fluorescence assay relative to control; summary of the method: as §3
# [7] = Cytotoxicity against human corneal fibroblasts assessed as reduction in cell viability up to 250 uM after 4 hrs by CytoTox-ONE reagent-based LDH assay relative to control; conditions: corneal fibroblast
# Summary of the method: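 Human corneal fibroblasts exposed to compound; cytotoxicity taken from LDH leakage, with cells treated with 1% triton X-100 as positive control. Measurements replicated.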
# Staphylococcus aureus [8] = experiment: Antibacterial activity against Staphylococcus aureus ATCC 29213 at 0.5 times MIC after 17 serial passages; type: functional
# Summary of the method: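 Serial-passage resistance selection in S. aureus ATCC29213. MIC was determined by CA-MHB broth macrodilution (2-fold dilutions, ~5×10^5 CFU/mL, 35 °C). Cells grown at 0.5× MIC were recovered and used to prepare the inoculum for the next MIC assay, with MIC change read after each 24 h/35 °C round. This was repeated for 17 passages, or 30 passages for one compound. Replicated.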
# Staphylococcus aureus [9] = experiment: Bactericidal activity against methicillin-resistant Staphylococcus aureus DM21455 assessed as log reduction in bacterial load at 2 times MIC after 2 hrs by time kill assay; type: functional
# Summary of the method: (§4)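 MRSA DM21455 was taken from colonies on 18-22 h TSA plates and diluted to 10^5~10^6 CFU/mL in PBS. Cells were exposed to 0.5×, 1×, 2× and 4× MIC at 35 °C, with a PBS control. Samples were taken at 10 min, 30 min, 1, 2, 4 and 8 h, 10-fold diluted in PBS and plated on MHA. Colonies were counted after 24-48 h at 35 °C. Replicated.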
# Staphylococcus aureus [10] = experiment: Bactericidal activity against methicillin-resistant Staphylococcus aureus DM21455 assessed as log reduction in bacterial load at 4 times MIC after 10 mins by time kill assay; type: functional; summary of the method: as §4
# [11] = Solubility of the compound in water; type: physicochemical; conditions: buffer
# Enterococcus hirae = experiment: Antibacterial activity against Enterococcus hirae ATCC 9790 after 24 hrs by two fold dilution assay; type: functional; conditions: ATCC 9790, 24 h
# Summary of the method: (§5)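 Broth macro-dilution per CLSI in cation-adjusted Mueller-Hinton broth; compounds dissolved in DMF, diluted in PBS to 1000 µg/mL stock, then serial 2-fold dilutions in CA-MHB in tubes. Inoculum from 18-20 h TSA colonies (direct colony suspension), adjusted to about 5× 10^5 CFU/mL. MIC read after 24 h at 35 °C as lowest concentration with no visible growth; biological replicates.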
# Enterococcus faecalis = experiment: Antibacterial activity against Enterococcus faecalis ATCC 29212 after 24 hrs by two fold dilution assay; type: functional; conditions: ATCC 29212, 24 h; summary of the method: as §5
# Enterococcus faecium [12] = experiment: Antibacterial activity against vancomycin A-resistant Enterococcus faecium VRE 1008 after 24 hrs by two fold dilution assay; type: functional; conditions: VRE 1008, 24 h
# Summary of the method: (§6)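 CLSI broth macrodilution in cation-adjusted Mueller-Hinton broth. Compounds were dissolved in DMF and diluted in PBS to a 1000 µg/mL stock, then serially 2-fold diluted in CA-MHB. The inoculum came from colonies on 18-20 h TSA plates (direct colony suspension), adjusted to ~5×10^5 CFU/mL. Incubation was 24 h at 35 °C. MIC is the lowest concentration with no visible growth versus control. Biological replicates.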
# Enterococcus faecium [13] = experiment: Antibacterial activity against vancomycin A-resistant Enterococcus faecium VRE 1007 after 24 hrs by two fold dilution assay; type: functional; conditions: VRE 1007, 24 h; summary of the method: as §6
# Enterococcus faecium [14] = experiment: Antibacterial activity against vancomycin A-resistant Enterococcus faecium VRE 1006 after 24 hrs by two fold dilution assay; type: functional; conditions: VRE 1006, 24 h; summary of the method: as §6
# Staphylococcus aureus [15] = experiment: Antibacterial activity against methicillin-resistant Staphylococcus aureus ATCC BAA-38 after 24 hrs by two fold dilution assay; type: functional; conditions: ATCC BAA-38, 24 h; summary of the method: as §6
# Staphylococcus aureus [16] = experiment: Antibacterial activity against methicillin-resistant Staphylococcus aureus ATCC 700699 after 24 hrs by two fold dilution assay; type: functional; conditions: Mu50, 24 h; summary of the method: as §6
# Staphylococcus aureus [17] = experiment: Antibacterial activity against methicillin-resistant Staphylococcus aureus ATCC 43300 after 24 hrs by two fold dilution assay; type: functional; conditions: ATCC 43300, 24 h; summary of the method: as §6
# Staphylococcus aureus [18] = experiment: Antibacterial activity against methicillin-resistant Staphylococcus aureus DB57964 after 24 hrs by two fold dilution assay; type: functional; conditions: DB57964, 24 h; summary of the method: as §6
# Staphylococcus aureus [19] = experiment: Antibacterial activity against methicillin-resistant Staphylococcus aureus DB68004 after 24 hrs by two fold dilution assay; type: functional; conditions: DB68004, 24 h; summary of the method: as §6
# Staphylococcus aureus [20] = experiment: Antibacterial activity against methicillin-resistant Staphylococcus aureus DB6506 after 24 hrs by two fold dilution assay; type: functional; conditions: DB6506, 24 h; summary of the method: as §6
# Staphylococcus aureus [21] = experiment: Antibacterial activity against methicillin-sensitive Staphylococcus aureus ATCC 29737 after 24 hrs by two fold dilution assay; type: functional; conditions: ATCC 29737, 24 h; summary of the method: as §6
# Staphylococcus aureus [22] = experiment: Antibacterial activity against methicillin-sensitive Staphylococcus aureus ATCC 6538 after 24 hrs by two fold dilution assay; type: functional; conditions: ATCC 6538, 24 h; summary of the method: as §6
# Staphylococcus aureus [23] = experiment: Antibacterial activity against methicillin-sensitive Staphylococcus aureus ATCC 29213 after 24 hrs by two fold dilution assay; type: functional; conditions: ATCC 29213, 24 h; summary of the method: as §6
# Staphylococcus aureus [24] = experiment: Antibacterial activity against methicillin-sensitive Staphylococcus aureus DM4400R after 24 hrs by two fold dilution assay; type: functional; summary of the method: as §6
# Staphylococcus aureus [25] = experiment: Antibacterial activity against methicillin-sensitive Staphylococcus aureus DM4299 after 24 hrs by two fold dilution assay; type: functional; conditions: DM4299, 24 h; summary of the method: as §6
# Staphylococcus aureus [26] = experiment: Antibacterial activity against methicillin-sensitive Staphylococcus aureus DM4583R after 24 hrs by two fold dilution assay; type: functional; summary of the method: as §6
# Bacillus cereus = experiment: Antibacterial activity against Bacillus cereus ATCC 11778 after 24 hrs by two fold dilution assay; type: functional; conditions: ATCC 11778, 24 h; summary of the method: as §5
# Staphylococcus aureus [27] = experiment: Antibacterial activity against methicillin-resistant Staphylococcus aureus DM 9808R after 24 hrs by two fold dilution assay; type: functional; summary of the method: as §6
# Staphylococcus aureus [28] = experiment: Antibacterial activity against methicillin-resistant Staphylococcus aureus DM 21455 after 24 hrs by two fold dilution assay; type: functional; conditions: DM 21455, 24 h; summary of the method: as §6
# Staphylococcus aureus [29] = experiment: Antibacterial activity against Staphylococcus aureus DM 4001R after 24 hrs by two fold dilution assay; type: functional; summary of the method: as §6
# Staphylococcus aureus [30] = experiment: Disruption of membrane in Staphylococcus aureus isolate DM4001R assessed as […] in ATP leakage at 200 ug/ml after 1 hr by ATP bioluminescent assay relative to control; type: functional; parameters: scale not given: the % may be the effect or the level left; summary of the method: as §1
# Staphylococcus aureus [31] = experiment: Disruption of cytoplasmic membrane in Staphylococcus aureus isolate DM4001R at 100 ug/ml after 3000 secs by SYTOX green dye based fluorescence assay; type: functional; summary of the method: as §2
smiles,measurement,setting,value
COC(=O)[C@H](CCCNC(=N)N)NC(=O)COc1cc(OCC=C(C)C)cc2oc3cc(OCC=C(C)C)cc(OCC(=O)N[C@@H](CCCNC(=N)N)C(=O)OC)c3c(=O)c12,Activity,Staphylococcus aureus [1],92.8%
same,Activity,Staphylococcus aureus [2],98.5%
same,Activity,Staphylococcus aureus [3],59.6%
same,Activity,Staphylococcus aureus [4],Active
same,Activity,Lipid bilayer [5],< 20%
same,Activity,Lipid bilayer [6],58.7%
same,Activity,[7],Non-Toxic
same,Activity,Staphylococcus aureus [8],Active
same,log(activity),Staphylococcus aureus [9],3
same,log(activity),Staphylococcus aureus [10],3
same,solubility,[11],Soluble
same,MIC,Enterococcus hirae,6.25 µg/mL
same,MIC,Enterococcus faecalis,3.13 µg/mL
same,MIC,Enterococcus faecium [12],6.25 µg/mL
same,MIC,Enterococcus faecium [13],6.25 µg/mL
same,MIC,Enterococcus faecium [14],6.25 µg/mL
same,MIC,Staphylococcus aureus [15],3.13 µg/mL
same,MIC,Staphylococcus aureus [16],3.13 µg/mL
same,MIC,Staphylococcus aureus [17],1.56 µg/mL
same,MIC,Staphylococcus aureus [18],1.56 µg/mL
same,MIC,Staphylococcus aureus [19],3.13 µg/mL
same,MIC,Staphylococcus aureus [20],1.56 µg/mL
same,MIC,Staphylococcus aureus [21],0.78 µg/mL
same,MIC,Staphylococcus aureus [22],0.78 µg/mL
same,MIC,Staphylococcus aureus [23],3.13 µg/mL
same,MIC,Staphylococcus aureus [24],0.78 µg/mL
same,MIC,Staphylococcus aureus [25],3.13 µg/mL
same,MIC,Staphylococcus aureus [26],1.56 µg/mL
same,MIC,Bacillus cereus,3.13 µg/mL
same,MIC,Staphylococcus aureus [27],0.78 µg/mL
same,MIC,Staphylococcus aureus [28],1.56 µg/mL
same,MIC,Staphylococcus aureus [29],0.78 µg/mL
O=c1c2c(O)cc(O)cc2oc2cc(O)cc(O)c12,Activity,Staphylococcus aureus [30],6.9%
same,Activity,Staphylococcus aureus [31],inactive
same,Activity,Lipid bilayer [5],< 20%
same,Activity,Lipid bilayer [6],11.7%
same,MIC,Bacillus cereus,> 50 µg/mL
same,MIC,Staphylococcus aureus [27],> 50 µg/mL
same,MIC,Staphylococcus aureus [28],> 50 µg/mL
same,MIC,Staphylococcus aureus [29],> 50 µg/mL
